Measured values published in ChEMBL document CHEMBL1123218, “Synthesis and inhibitory activity on carbonic anhydrase of some new sulpiride analogues studied by means of a new method” (J Med Chem, 1986).
The source made the active and inactive calls. No cut-off for these calls is given here.

Experiments:
Type in all cases: protein assay
[1] = target: T1, Carbonic anhydrase (Bos taurus) (UniProt P00921+Q95323+P18915+Q3SZX4); test: Evaluated for the inhibition of carbonic anhydrase enzyme at 0.2 g/L concentration
Summary of the method: (§1)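 Potentiometric CO2-evolution assay tracked with a pCO2 electrode, 25 ± 0.1 °C, constant stirring, pH 7.0 (0.1 M phosphate buffer), 60 min. NaHCO3 aliquots (0.1 and 5.0 mL) were added to 30 mL buffer at min 2 and 14. CA solution (1.0 mL) was added just before the second bicarbonate addition. Inhibitor was present in the buffer from the assay start.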

[2] = target: T1, Carbonic anhydrase (Bos taurus); test: Compound was evaluated for the inhibition of carbonic anhydrase enzyme at 1.0 g/L concentration; a=No inhibition detected; summary of the method: as §1
[3] = target: T1, Carbonic anhydrase (Bos taurus); test: Compound was evaluated for the inhibition of carbonic anhydrase enzyme at 2.0 g/L concentration; a=No inhibition detected; summary of the method: as §1
[4] = target: T1, Carbonic anhydrase (Bos taurus); test: Compound was evaluated for the inhibition of carbonic anhydrase enzyme at 1.5 g/L concentration; a=No inhibition detected; summary of the method: as §1
[5] = target: T1, Carbonic anhydrase (Bos taurus); test: Compound was evaluated for the inhibition of carbonic anhydrase enzyme at 0.5 g/L concentration; a=No inhibition detected; summary of the method: as §1
[6] = target: T1, Carbonic anhydrase (Bos taurus); test: Compound was evaluated for the inhibition of carbonic anhydrase enzyme at 0.2 g/L concentration; a=No inhibition detected; summary of the method: as §1

| inhibition [1] | Structure (SMILES) | further results |
| --- | --- | --- |
| 61.4% | COc1ccc(S(N)(=O)=O)cc1C(=O)N1CCN(Cc2cc(OC)c(OC)c(OC)c2)CC1 |  |
| 37.9% | COc1ccc(S(N)(=O)=O)cc1CN1CCN(Cc2ccccc2)CC1 |  |
| 54.6% | COc1ccc(S(N)(=O)=O)cc1C(=O)N1CCN(CC(=O)NC(C)C)CC1 |  |
| 39.4% | CCN1CCCC1CN(C)C(=O)c1cc(S(N)(=O)=O)ccc1OC (stereo not given) |  |
| 70.5% | COc1ccc(S(N)(=O)=O)cc1C(=O)N1CCN(Cc2ccc(S(N)(=O)=O)cc2)CC1 |  |
| 66.7% | COc1cccc(CN2CCN(C(=O)c3cc(S(N)(=O)=O)ccc3OC)CC2)c1 |  |
|  | CCN1CCCC1CNC(=O)c1cc(S(=O)(=O)CC)ccc1OC (stereo not given) | inhibition [2]: inactive; inhibition [3]: inactive; inhibition [4]: inactive; inhibition [5]: inactive; inhibition [6]: inactive |
| 36.4% | COc1ccc(S(N)(=O)=O)cc1C(=O)N1CCN(CC(C)C)CC1 |  |
| 41.7% | CC[C@H](C)COc1ccc(S(N)(=O)=O)cc1C(=O)NC[C@H]1CCCN1CC |  |
| 30.3% | COc1ccc(S(N)(=O)=O)cc1C(=O)N1CCNCC1 |  |
| 51.5% | COc1ccc(S(N)(=O)=O)cc1C(=O)N1CCN(CC2CCCCC2)CC1 |  |
| 36.4% | C=CCN1CCN(C(=O)c2cc(S(N)(=O)=O)ccc2OC)CC1 |  |
| 45.5% | COc1ccc(S(N)(=O)=O)cc1C(=O)N1CCN(CC(=O)N2CCCC2)CC1 |  |
| 63.6% | COc1ccc(CN2CCN(C(=O)c3cc(S(N)(=O)=O)ccc3OC)CC2)cc1 |  |
| 42.4% | CC[C@H](C)COc1ccc(S(N)(=O)=O)cc1C(=O)NC[C@@H]1CCCN1CC |  |
| 68.9% | NS(=O)(=O)c1nc(C(=O)N2CCN(Cc3ccccc3)CC2)c[nH]1 |  |
| 58.3% | COc1ccc(S(N)(=O)=O)cc1C(=O)N1CCN(Cc2ccccc2)CC1 |  |
| 46.2% | COc1ccc(S(N)(=O)=O)cc1C(=O)N1CCN2CCCC2C1 (stereo not given) |  |
| 46.2% | CCC(C)CN1CCN(C(=O)c2cc(S(N)(=O)=O)ccc2OC)CC1 (stereo not given) |  |
| 39.4% | COc1ccc(S(N)(=O)=O)cc1C(=O)NCCN1CCCCC1 |  |
|  | CCN1CCC[C@H]1CNC(=O)c1c(OC)c(Br)cc(Br)c1OC | inhibition [2]: No inhibition; inhibition [3]: No inhibition; inhibition [4]: No inhibition; inhibition [5]: No inhibition; inhibition [6]: No inhibition |
| 45.5% | COc1ccc(S(N)(=O)=O)cc1C(=O)NCCCN1CCOCC1 |  |
